Results of several laboratories.
Compare with care: the assays were run in different laboratories.
FLT3: Receptor-type tyrosine-protein kinase FLT3 (FLT3, Homo sapiens, UniProt P36888)
Tmem97: Sigma intracellular receptor 2 (Tmem97, Rattus norvegicus, UniProt Q5U3Y7)
MTNR1A: Melatonin receptor type 1A (MTNR1A, Homo sapiens, UniProt P48039)
F2 trypsin-like site: Prothrombin, trypsin-like site (F2, Bos taurus, UniProt P00735)
CYP51: Sterol 14-alpha demethylase (CYP51, Trypanosoma cruzi, UniProt Q7Z1V1)
HTR2C: 5-hydroxytryptamine receptor 2C (HTR2C, Homo sapiens, UniProt P28335)

Compound	target	test	conditions	measurement	value
COC(=O)[C@H](C)Nc1ccnc(Nc2cccc(-c3cccnc3)c2)n1	FLT3	enzyme activity, inhibitor	–	IC50	> 22 µM
NC(=S)N/N=C1\C(=O)Nc2ccccc21	Tmem97	ligand displacement, radioligand	cell membranes	Ki	> 10 µM
COc1ccc(CNc2cccnc2)cc1Br	MTNR1A	cAMP, agonist, luciferase	–	EC50	0.049 µM
COc1cc2c(cc1OC)CN(CCCCn1ccc3c(OC)cccc31)C2	Tmem97	ligand displacement, radioligand	cell membranes	Ki	0.0063 µM
COc1ccc2[nH]cc(CCNC(C)=O)c2c1I	MTNR1A	GTPγS binding, agonist, radiometric	cell membranes	EC50	0.112 µM
CC(C)(C)[C@H](NC(=O)[C@H](CCONC(=N)N)NC(=O)Cc1ccc(CN)cc1)C(=O)N[C@@H](CCONC(=N)N)C(=O)NCc1ccc(C(=N)N)cc1	F2 trypsin-like site	enzyme activity, inhibitor	pH 8	Ki	25 µM
O=C(NCCc1cccc2ccccc12)C1CCC1	MTNR1A	cAMP, agonist, TR-FRET	–	EC50	1.66 µM
Cc1cnc(-c2ccc(-c3ccc(NC(=O)Nc4c(F)cc(F)cc4F)cc3F)c3c2C(=O)NC3)[nH]1	Aurora kinase C (AURKC, Homo sapiens, UniProt Q9UQB9)	binding, competition with immobilised ligand	–	Kd	0.0011 µM
COc1cccc2c1CCN(C(=O)c1cncn1C)C2	MTNR1A	cAMP, agonist, luciferase	–	EC50	0.0227 µM
c1cc(Nc2nccc(NC3CCCCC3)n2)cc(-c2cc[nH]n2)c1	FLT3	enzyme activity, inhibitor	–	IC50	0.096 µM
Clc1ccc(CNc2cccc(-c3nnc[nH]3)c2)cc1Cl	MTNR1A	cAMP, agonist, luciferase	–	EC50	0.229 µM
Cc1cc2nc3c(=O)[nH]c(=O)nc-3n(C[C@H](O)[C@H](O)[C@H](O)COP(=O)(O)OP(=O)(O)OC[C@H]3O[C@@H](n4cnc5c(N)ncnc54)[C@H](O)[C@@H]3O)c2cc1C	BMP-2-inducible protein kinase (BMP2K, Homo sapiens, UniProt Q9NSY1)	binding	lysate	Kd	0.031 µM
CC(C)Nc1ccnc(Nc2ccc(C(N)=O)cc2)n1	FLT3	enzyme activity, inhibitor	–	IC50	0.213 µM
COc1cc2c(CCNC(C)=O)c[nH]c2cc1I	MTNR1A	β-arrestin recruitment, agonist	–	EC50	0.00525 µM
O=C(O[C@@H](Cn1ccnc1)c1ccccc1)c1ccc(-c2ccccc2)cc1	CYP51	binding	–	Kd	0.087 µM
Cc1cc(Nc2cc3ncccc3c(N[C@@H]3C[C@H]4CC[C@@H](C3)N4CCC#N)n2)n[nH]1	Aurora kinase A (AURKA, Homo sapiens, UniProt O14965)	binding, competition with immobilised ligand	–	Kd	0.066 µM
CCCN1CCN(c2ccc(-c3cncc(Cl)c3N3CCC4(CCNC4=O)CC3)cc2)CC1	Myotonin-protein kinase (DMPK, Homo sapiens, UniProt Q09013)	cell-free assay	lysate	Kd	18.4 µM
O=C(Nc1ccc(Sc2ccc([N+](=O)[O-])cc2)cc1)O[C@@H](Cn1ccnc1)c1ccc(Cl)cc1	CYP51	binding	–	Kd	0.715 µM
Fc1ccc(CNc2cccc(-c3nnc[nH]3)c2)c(F)c1	MTNR1A	cAMP, agonist, luciferase	–	EC50	0.245 µM
Cn1cc(C[C@@H](N)C(=O)O)c2ccccc21	Dihydrofolate reductase (DHFR, Homo sapiens, UniProt P00374)	enzyme activity, inhibitor	pH 7	Ki	810 µM
Cc1ccc(C(=O)Nc2ccc(Oc3cc4cnn(C)c4cc3-c3cn[nH]c3)c(F)c2)c(=O)n1-c1ccc(F)cc1	Tyrosine-protein kinase receptor Tie-1 (TIE1, Homo sapiens, UniProt P35590)	binding, competition with immobilised ligand	–	Kd	0.0009 µM
COCC(C)Nc1ccnc(Nc2cccc(-c3cccnc3)c2)n1 (centres unmarked)	FLT3	enzyme activity, inhibitor	–	IC50	< 0.006 µM

Compound	target	test	conditions	measurement	value
CCC(=O)NC1Cc2ccccc2C(c2ccccc2)C1 (centres unmarked)	MTNR1A	cAMP, agonist, TR-FRET	–	EC50	0.282 µM
O=C(NCCN1CCCCC1)c1cc(Br)ccc1O	Tmem97	ligand displacement, radioligand	cell membranes	Ki	> 10 µM
CC(C)(C)[C@H](NC(=O)[C@H](CCCNC(=N)N)NC(=O)Cc1ccc(CNC(=N)N)cc1)C(=O)N[C@@H](CCCNC(=N)N)C(=O)NCc1ccc(C(=N)N)cc1	F2 trypsin-like site	enzyme activity, inhibitor	pH 8	Ki	20 µM
COc1ccc2c(c1)C(CNC(N)=O)Cc1ccccc1C2 (centres unmarked)	MTNR1A	GTPγS binding, agonist, radiometric	cell membranes	EC50	0.0282 µM
C[C@@H]1Cc2ccccc2N1C(=O)NCCCCN(C)[C@@H]1Cc2cccc3[nH]c(=O)n(c23)C1	HTR2C	ligand displacement, radioligand	–	Ki	> 10 µM
COC(=O)c1nccc(N(C)CC2CCCCC2O)n1 (centres unmarked)	MTNR1A	cAMP, agonist, luciferase	–	EC50	1.86 µM
O=C(O)CNC(=O)C(=O)O	Glutamate dehydrogenase 1, mitochondrial (GLUD1, Bos taurus, UniProt P00366)	binding, NMR	–	Kd	10000 µM
CCOc1ccc(CNc2cccnc2)cc1	MTNR1A	cAMP, agonist, luciferase	–	EC50	0.0635 µM
c1cncc(C2CCCC(Nc3nccc(NC4CCCCC4)n3)C2)c1 (centres unmarked)	FLT3	enzyme activity, inhibitor	–	IC50	> 23 µM
COc1ccc(-c2nsc(NC(=O)[C@@H]3C[C@H]3C)c2C)cc1	Metabotropic glutamate receptor 1 (Grm1, Rattus norvegicus, UniProt P23385)	ligand displacement, radioligand	–	Ki	0.0006 µM
CC(C)c1nc2cc(OCCCCN3CCN(c4cccc5c4OCCO5)CC3)ccc2s1	HTR2C	cell-free assay, radioligand	–	Ki	0.092 µM
CC(C)c1ccc(NC(=O)O[C@@H](Cn2ccnc2)c2ccc(F)cc2)cc1	CYP51	binding	–	Kd	0.083 µM
CCc1nnc(SCc2cc(C(=O)OC)cs2)[nH]1	MTNR1A	cAMP, agonist, luciferase	–	EC50	0.0178 µM
COc1ccc2c(Oc3ccc4c(C(=O)Nc5ccccc5N)cccc4c3)ccnc2c1	Mitogen-activated protein kinase 11 (MAPK11, Homo sapiens, UniProt Q15759)	enzyme activity, inhibitor	–	IC50	> 0.5 µM
Fc1ccc(Nc2nccc(NC3CCCCC3)n2)cc1	FLT3	enzyme activity, inhibitor	–	IC50	3.3 µM
CC(C)(C)[C@H](NC(=O)[C@H](CCONC(=N)N)NC(=O)Cc1ccc(CN)cc1)C(=O)N[C@@H](CCCCN)C(=O)NCc1ccc(C(=N)N)cc1	F2 trypsin-like site	enzyme activity, inhibitor	pH 8	Ki	10 µM
COC(=O)c1cc(CSc2nnc(C3CC3)[nH]2)cs1	MTNR1A	cAMP, agonist, luciferase	–	EC50	0.00757 µM
COc1cccc(-c2cccc(Nc3nccc(NC(C)C)n3)c2)c1	FLT3	enzyme activity, inhibitor	–	IC50	6.97 µM
CCc1ccc2scc(CCNC(C)=O)c2c1	MTNR1A	cAMP, agonist, TR-FRET	–	EC50	0.0398 µM
c1cncc(-c2cccc(Nc3nccc(NC4CCNCC4)n3)c2)c1	FLT3	enzyme activity, inhibitor	–	IC50	0.008 µM
COc1ccc2ncn(CCNC(C)=O)c2c1	MTNR1A	β-arrestin recruitment, agonist	–	EC50	0.871 µM
O=C(NCCCn1ccnc1)O[C@H](Cn1ccnc1)c1ccc(F)cc1	CYP51	binding	–	Kd	0.6 µM
